This is an account of results in article PMC3496770 (Journal of chromatography. A, 2012).

As usually defined, the log P is the decadic logarithm of the partition coefficient of the neutral form, usually between octanol and water.

Data set [1] in a line: Determination of log Ppw and pKa by polymer film. It counts as physicochemical. To be noted: both UHPLC and plate reader; p>0.05. The gist of the method: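 The solute, in 20 mM phosphate-citrate, 20 mM phosphate or TFA buffers (pH 0.9–10.0), was added over the films and shaken at 500 rpm, 25 °C, to equilibrium. The aqueous supernatant was quantified by C18 UHPLC or plate-reader UV at 343 nm. Dpw came from initial versus equilibrium aqueous concentration and phase ratio. Ppw and pKa were derived across pH. Duplicates, SEM.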

The conditions of data set [2]: measured by this polymer-water method; cited from earlier work.

As for `CC1=CC(c2ccccc2)=NS(=O)(=O)N1` [2H-1,2,6-thiadiazine, 3-methyl-5-phenyl-, 1,1-dioxide], the “Ppw− (conditional partition coefficient of the anionic form)” value in data set [1] is reported as “statistically zero”. `Clc1ccc(COC(Cn2ccnc2)c2ccc(Cl)cc2Cl)cc1` (centres unmarked) [econazole]: the “log P” value in data set [2] was 4.83.
